# Measured values reported in ChEMBL document CHEMBL1149097, “Orally active antimalarials: hydrolytically stable derivatives of 10-trifluoromethyl anhydrodihydroartemisinin” (J Med Chem, 2004).
# Assays:
# [1] = Oral bioavailability in rat (dose 10 mg/kg i.v. and 50 mg/kg p.o.); format: ADME, organism-based; conditions: in vivo
# Summary of the method: (§1)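 Male Sprague-Dawley rats (280-320 g) were cannulated the day before, then fasted with free access to water, n = 2 per route. The iv dose was nominally 10 mg/kg, about 3 mg/mL in 10% ethanol/15 mM citrate-buffered 0.1 M Captisol, pH 3, infused over 5 min. The oral dose was nominally 50 mg/kg, given by gavage as a suspension in 0.5% HPMC, 0.5% benzyl alcohol and 0.4% Tween 80 in 0.9% NaCl. Carotid blood was sampled over 8 h, and plasma was quantified by HPLC/MS.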
# Mus musculus [2] = assay: In vivo effective dose evaluated against Plasmodium berghei N by peroral administration in mice (Mus musculus); format: functional; conditions: po
# Summary of the method: (§2)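 P. berghei N infection in mice, with drug given subcutaneously or orally, per the Peters protocol. Parasitemia was read on day 4 and expressed as percent reduction at 10 mg/kg. ED50 and ED90 in mg/kg were derived from the same test.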
# Mus musculus [3] = assay: In vivo effective dose was evaluated against Plasmodium berghei N by peroral administration in mice (Mus musculus); format: functional; conditions: po; summary of the method: as §2
# Mus musculus [4] = assay: In vivo antimalarial activity against Plasmodium berghei NK 173 in mice (Mus musculus) by intraperitoneal route at a concentration of 35.5 uM/kg at day 5; format: functional
# Summary of the method: (§3)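 Female CD1 mice (18-20 g) were infected with P. berghei NK 173 at (1-5) × 10^6 parasitized red cells, following the Peters test. Groups held 5-10 mice. Drug was given intraperitoneally at 35.5 µmol·kg⁻¹. Survival was followed to 20 days postinfection.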
# [5] = Plasma clearance following 10 mg/kg intravenous or 50 mg/kg oral dosing in rats; format: ADME, organism-based; conditions: rat, read-out: Activity; summary of the method: as §1
# Mus musculus [6] = assay: Percentage reduction of parasitaemia at day 4 at a concentration of 10 mg/kg by subcutaneous administration; format: functional; summary of the method: as §2
# Mus musculus [7] = assay: In vivo antimalarial activity against Plasmodium berghei NK173 in mice (Mus musculus) by intraperitoneal route at a concentration of 35.5 uM/kg at day 11; format: functional; summary of the method: as §3
# [8] = Partition coefficient between octanol and water (logP); format: physicochemical
# [9] = Solubility in PBS AT pH 7.4 was determined after incubation at 25 degree C; format: physicochemical
# [10] = Solubility in iv formulation was determined after incubation at 25 degree C
# [11] = Volume of distribution following 10 mg/kg intravenous or 50 mg/kg oral dosing in rats was determined; format: ADME, organism-based; conditions: rat, in vivo; read-out: Activity; summary of the method: as §1
# [12] = Log D value between octanol and PBS at pH7.4; format: physicochemical; conditions: pH 7.4
# [13] = pKa value was determined; format: physicochemical
# [14] = Solubility in oral formulation was determined after incubation at 25 degree C; format: physicochemical
# Mus musculus [15] = assay: In vivo effective dose evaluated against Plasmodium berghei N by subcutaneous administration in mice (Mus musculus); format: functional; conditions: sc; summary of the method: as §2
# Mus musculus [16] = assay: In vivo effective dose was evaluated against Plasmodium berghei N by sub cutaneous administration in mice (Mus musculus); format: functional; summary of the method: as §2
# Plasmodium falciparum [17] = assay: In vitro inhibitory concentration against chloroquine-resistant Plasmodium falciparum W2; format: functional, organism-based
# Summary of the method: (§4)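 [3H]hypoxanthine uptake assay on chloroquine-resistant P. falciparum FcB1 (Colombia) and W2 (Indochina) in continuous human erythrocyte culture. Ring-stage synchronized parasites at 0.5% parasitemia and 1% final hematocrit received serially diluted drug, with methanol or DMSO at no more than 0.1% final. Plates ran 42 h at 37 °C in a candle jar, then freeze-thaw, harvest and scintillation counting. IC50 came from nonlinear regression of log dose-response, from at least three experiments.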
# Mus musculus [18] = assay: Compound was evaluated for percentage reduction of parasitaemia at day 4 at a concentration of 10 mg/kg by peroral administration; format: functional; conditions: route oral; summary of the method: as §2
# Mus musculus [19] = assay: In vivo antimalarial activity against Plasmodium berghei NK173 in mice (Mus musculus) by intraperitoneal route at a concentration of 35.5 uM/kg at day 4; format: functional; summary of the method: as §3
# Plasmodium falciparum [20] = assay: In vitro inhibitory concentration against chloroquine-resistant Plasmodium falciparum FcB1; format: functional, organism-based; summary of the method: as §4
# Mus musculus [21] = assay: In vivo antimalarial activity against Plasmodium berghei NK 173 in mice (Mus musculus) by intraperitoneal route at a concentration of 35.5 uM/kg at day 10; format: functional; summary of the method: as §3
# Mus musculus [22] = assay: In vivo effective dose was evaluated against Plasmodium berghei N by subcutaneous administration in mice (Mus musculus); format: functional; conditions: sc; summary of the method: as §2
# Mus musculus [23] = assay: In vivo antimalarial activity against Plasmodium berghei NK 173 in mice (Mus musculus) by intraperitoneal route at a concentration of 35.5 uM/kg at day 12; format: functional; summary of the method: as §3
smiles,measurement,setting,value
"C[C@@H]1CC[C@H]2C(CN3CCN(CCO)CC3)=C(C(F)(F)F)O[C@@H]3OC4(C)CC[C@@H]1[C@]32OO4 (single isomer, unassigned)",bioavailability,[1],34.6%
same,ED50,Mus musculus [2],< 10 mg/kg
same,ED90,Mus musculus [3],< 10 mg/kg
same,Parasitemia,Mus musculus [4],0.5%
same,clearance,[5],149 mL/min/kg
same,Reduction,Mus musculus [6],100%
same,Parasitemia,Mus musculus [7],37%
same,logP,[8],3.52
same,solubility,[9],234 µg/mL
same,solubility,[10],> 3000 µg/mL
same,Vd,[11],11.8 L/kg
same,logD,[12],3.46
same,pKa,[13],6.59
same,solubility,[14],676 µg/mL
same,ED90,Mus musculus [15],< 10 mg/kg
same,ED50,Mus musculus [16],< 10 mg/kg
same,IC50,Plasmodium falciparum [17],15.2 nM
same,Reduction,Mus musculus [18],100%
"CCOCC1=C(C(F)(F)F)O[C@@H]2OC3(C)CC[C@H]4[C@H](C)CC[C@@H]1[C@@]24OO3 (single isomer, unassigned)",Reduction,Mus musculus [6],100%
same,Parasitemia,Mus musculus [7],30%
same,ED90,Mus musculus [15],< 10 mg/kg
same,ED50,Mus musculus [16],< 10 mg/kg
same,Parasitemia,Mus musculus [19],0.4%
same,IC50,Plasmodium falciparum [17],25 nM
same,Reduction,Mus musculus [18],15.6%
"CNCC1=C(C(F)(F)F)O[C@@H]2OC3(C)CC[C@H]4[C@H](C)CC[C@@H]1[C@@]24OO3 (single isomer, unassigned)",IC50,Plasmodium falciparum [20],9.2 nM
"CC1=C(C(F)(F)F)O[C@@H]2OC3(C)CC[C@H]4[C@H](C)CC[C@@H]1[C@@]24OO3 (single isomer, unassigned)",IC50,Plasmodium falciparum [20],6 nM
same,Parasitemia,Mus musculus [7],34%
same,Parasitemia,Mus musculus [19],0%
"C[C@@H]1CC[C@H]2C(COCc3ccccc3)=C(C(F)(F)F)O[C@@H]3OC4(C)CC[C@@H]1[C@]32OO4 (single isomer, unassigned)",IC50,Plasmodium falciparum [17],20 nM
"COCCOCC1=C(C(F)(F)F)O[C@@H]2OC3(C)CC[C@H]4[C@H](C)CC[C@@H]1[C@@]24OO3 (single isomer, unassigned)",IC50,Plasmodium falciparum [20],2.7 nM
same,Parasitemia,Mus musculus [19],6%
"COC(=O)C(C(=O)OC)C1=C(C(F)(F)F)O[C@@H]2OC3(C)CCC4[C@H](C)CC[C@@H]1[C@]42OO3 (single isomer, unassigned)",IC50,Plasmodium falciparum [17],> 1000 nM
"CC1=CO[C@@H]2OC3(C)CC[C@H]4[C@H](C)CC[C@@H]1[C@@]24OO3 (single isomer, unassigned) [ANHYDRODIHYDROARTEMISININ]",IC50,Plasmodium falciparum [20],20 nM
same,Parasitemia,Mus musculus [19],18%
"C[C@@H]1CC[C@H]2C(CO)=C(C(F)(F)F)O[C@@H]3OC4(C)CCC1[C@]32OO4 (single isomer, unassigned)",IC50,Plasmodium falciparum [20],7.5 nM
same,Parasitemia,Mus musculus [19],40%
"C[C@@H]1CC[C@H]2C(COCCO)=C(C(F)(F)F)O[C@@H]3OC4(C)CC[C@@H]1[C@]32OO4 (single isomer, unassigned)",IC50,Plasmodium falciparum [20],2.4 nM
same,Parasitemia,Mus musculus [19],2%
CO[C@H]1O[C@@H]2O[C@@]3(C)CC[C@H]4[C@H](C)CC[C@@H]([C@H]1C)[C@@]24OO3 [ARTEMETHER],bioavailability,[1],1.4%
same,clearance,[5],114 mL/min/kg
same,IC50,Plasmodium falciparum [20],3.5 nM
same,Parasitemia,Mus musculus [7],32%
same,solubility,[9],63.4 µg/mL
same,solubility,[10],4700 µg/mL
same,Vd,[11],8.4 L/kg
same,solubility,[14],256 µg/mL
same,Parasitemia,Mus musculus [19],0%
C[C@@H]1CC[C@H]2C(CC(C(=O)O)C(=O)O)=C(C(F)(F)F)O[C@@H]3O[C@]4(C)CC[C@@H]1[C@]32OO4,IC50,Plasmodium falciparum [17],> 1000 nM
C[C@@H]1CC[C@H]2C(CNCCN)=C(C(F)(F)F)O[C@@H]3O[C@]4(C)CCC1[C@]32OO4 (stereo partly drawn),IC50,Plasmodium falciparum [20],1.2 nM
same,Parasitemia,Mus musculus [21],25%
same,Parasitemia,Mus musculus [19],0%
"C[C@@H]1CC[C@H]2C(CN3CCOCC3)=C(C(F)(F)F)O[C@@H]3OC4(C)CCC1[C@]32OO4 (single isomer, unassigned)",ED50,Mus musculus [2],< 10 mg/kg
same,ED50,Mus musculus [22],< 10 mg/kg
same,ED90,Mus musculus [3],< 10 mg/kg
same,IC50,Plasmodium falciparum [20],3.1 nM
same,Reduction,Mus musculus [6],98.1%
same,Parasitemia,Mus musculus [23],45%
same,ED90,Mus musculus [15],< 10 mg/kg
same,Parasitemia,Mus musculus [19],18%
same,Reduction,Mus musculus [18],93.3%
"CC(=O)OCC1=C(C(F)(F)F)O[C@@H]2OC3(C)CC[C@H]4[C@H](C)CC[C@@H]1[C@@]24OO3 (single isomer, unassigned)",IC50,Plasmodium falciparum [20],1.7 nM
"C[C@@H]1CC[C@H]2C(CN)=C(C(F)(F)F)O[C@@H]3OC4(C)CC[C@@H]1[C@]32OO4 (single isomer, unassigned)",IC50,Plasmodium falciparum [20],4.4 nM
same,Parasitemia,Mus musculus [19],0.7%
"C[C@@H]1CC[C@H]2C(COCC(O)CO)=C(C(F)(F)F)O[C@@H]3OC4(C)CCC1[C@]32OO4 (single isomer, unassigned)",IC50,Plasmodium falciparum [20],3.7 nM
"C=CCOCC1=C(C(F)(F)F)O[C@@H]2OC3(C)CC[C@H]4[C@H](C)CC[C@@H]1[C@@]24OO3 (single isomer, unassigned)",IC50,Plasmodium falciparum [20],6 nM
"C[C@@H]1CC[C@H]2C(CN=[N+]=[N-])=C(C(F)(F)F)O[C@@H]3OC4(C)CC[C@@H]1[C@]32OO4 (single isomer, unassigned)",IC50,Plasmodium falciparum [20],10 nM
"C[C@@H]1CC[C@H]2C(CNS(C)(=O)=O)=C(C(F)(F)F)O[C@@H]3OC4(C)CC[C@@H]1[C@]32OO4 (single isomer, unassigned)",IC50,Plasmodium falciparum [20],20 nM
"Cc1ccc(S(=O)(=O)NCC2=C(C(F)(F)F)O[C@@H]3OC4(C)CC[C@H]5[C@H](C)CC[C@@H]2[C@@]35OO4)cc1 (single isomer, unassigned)",IC50,Plasmodium falciparum [20],19.1 nM
CCNCC1=C(C(F)(F)F)O[C@@H]2O[C@]3(C)CCC4[C@H](C)CC[C@@H]1[C@]42OO3 (stereo partly drawn),ED50,Mus musculus [2],< 10 mg/kg
same,ED90,Mus musculus [3],< 10 mg/kg
same,Parasitemia,Mus musculus [4],5%
same,Reduction,Mus musculus [6],98.1%
same,Parasitemia,Mus musculus [7],66%
same,ED90,Mus musculus [15],< 10 mg/kg
same,ED50,Mus musculus [16],< 10 mg/kg
same,IC50,Plasmodium falciparum [17],13.4 nM
same,Reduction,Mus musculus [18],96%
C[C@H]1[C@H](OC(=O)CCC(=O)O)O[C@@H]2O[C@@]3(C)CC[C@H]4[C@H](C)CC[C@@H]1[C@@]24OO3 [ARTESUNATE],ED50,Mus musculus [2],5.4 mg/kg
same,ED90,Mus musculus [3],15.3 mg/kg
same,Reduction,Mus musculus [6],90%
same,ED90,Mus musculus [15],10.5 mg/kg
same,ED50,Mus musculus [16],2.8 mg/kg
